# Shown is part of a subset that was picked to be rich in hits.
# PvdQ acylase = P. aeruginosa PvdQ acylase inhibitors, primary screen, biochemical, fluorescence, plate reader and imaging, single point; inhibition, % at 10 µM; hit rate 0.063% among 340,000; AID 488965, 2010; PvdQ acylase [Pseudomonas aeruginosa LESB58]; purified PvdQ acylase; in the data active means inhibition above about 30%, passing the limit was not always enough
# CHOP UPR activ = activators of apoptotic CHOP UPR arm, primary screen, cell-based, CHO-CHOP luciferase reporter, luminescence, uHTS. AID 449763, 2010. hit rate 0.34% among 330,000. UPR activation; percent of tunicamycin response over DMSO baseline. activation, % at 10 µM;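 active means at 10 µM dose, activation of 40% or more, normalized to positive control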
#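 Material: CHO-CHOP cells, stable luciferase reporter of PERK-eIF2a-CHOP signalling; quantity: 500 reporter cells seeded per well; buffer or medium: F12 medium containing 10% fetal bovine serum; compound: one dose, 10 µM in 0.5% DMSO; incubation: 6 h compound treatment, 37 °C; measured by: Steady-Glo luciferase luminescence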
# UPR XBP1 act = activators of adaptive XBP1 UPR arm, primary screen, cell-based, CHO-XBP1 luciferase reporter, luminescence, uHTS | hit rate 0.33% among 330,000 | IRE1-XBP1 UPR activation; percent of tunicamycin response, DMSO as zero | activation, % at 20 µM;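 active means versus positive control, 20 µM dose yields 30% or more activation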
#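 Material: CHO-XBP1 cells stably carrying IRE1-XBP1-driven luciferase reporter / Amount: 1000 cells per well / Compound: 20 µM, 1% DMSO / Times: 6 h treatment, 37 °C / Detection: luciferase luminescence / Measure: % activation of reporter signal versus tunicamycin and DMSO controls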
# CHOP inh = inhibitors of CHOP promoter induction, primary screen, cell-based, unfolded protein response, luciferase reporter | CHO-K1 CHOP-promoter luciferase, tunicamycin-induced, 15-18 h | inhibition, % at 10 µM | hit rate 3.8% among 220,000 | AID 2732, 2010;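 active means compounds that reduced the stress-induced luciferase reporter signal by more than about 70% of percent inhibition, limit read from the data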
# Numbers stand for hits; n = inactive; x = no result shown.
SMILES,PvdQ acylase,CHOP UPR activ,UPR XBP1 act,CHOP inh
Cc1cc(C)cc(N2C(=O)NC(=O)/C(=C\c3cccn3-c3ccc(Cl)cc3)C2=O)c1,n,270.6,n,n
COC(=O)C(O)(c1ccc(NC(=S)NC(=O)c2ccc(Cl)cc2Cl)cc1)C(F)(F)F (centres undefined),n,n,n,71.2
Cc1ccc(C)c(CN2CCC(n3nnc4cc(F)ccc43)CC2)c1,n,n,n,75.0
C[C@H]1CCC/C=C/[C@@H]2C[C@H](O)C[C@H]2[C@H](O)/C=C/C(=O)O1,n,115.1,n,x
CNC(=O)OCC[N+](C)(C)C,x,x,x,n
c1ccc(C2N3CCCN23)cc1 (centres undefined),n,n,n,n
CC(O)(CS(=O)(=O)c1ccccc1)C(=O)Nc1ccc(C(F)(F)F)cc1 (centres undefined),n,n,n,n
NCC#Cc1ccccc1,x,x,x,n
C[Se]C[C@H](N)C(=O)O,x,x,x,n
CN(N=O)c1ccc(O)c(O)c1,x,x,x,n
CCOc1ccc(N=Cc2c(O)n(Cc3ccccc3)c(=S)[nH]c2=O)cc1,n,n,n,n
CCCN1CCC[C@@H](c2cccc(C#N)c2)C1,x,x,x,n
CCN(CC)c1ncnc2c1ncn2[C@@H]1O[C@H](COP(=O)(O)OP(=O)(O)C(Br)(Br)P(=O)(O)O)[C@@H](O)[C@H]1O,x,x,x,n
CC(O)(CS(=O)(=O)c1cccc(C(F)(F)F)c1)C(=O)Nc1cccc(C(F)(F)F)c1 (centres undefined),n,n,n,71.9
COc1cc2c(cc1OC)[C@@H]1C(=O)c3ccc4c(c3O[C@@H]1CO2)C[C@H](C(C)C)O4,n,n,n,78.5
CCn1nc(-c2cccs2)nc2c(=O)n(C)c(=O)nc1-2,n,x,x,x
CCn1c(O)c(N=Nc2ccc(S(=O)(=O)N3CCOCC3)cc2)c(=O)n(CC)c1=S,n,n,n,72.9
NC(=O)CI,x,x,x,n
CCOC(=O)C(O)(c1ccc(NC(=S)NC(=O)c2ccc(Cl)cc2Cl)c(C)c1)C(F)(F)F (centres undefined),n,n,n,70.2
Fc1ccc2c(c1)nnn2C1CCN(Cc2c(Cl)cccc2Cl)CC1,n,n,n,n
C[C@H]1C2Cc3ccc(O)cc3C1(C)CCN2CC1CC1 (some centres undefined),x,x,x,n
C[C@@H]1C[C@H]2OC(=O)C3(CO3)[C@H]2[C@H](O)[C@]2(C)C(=O)C3OC3[C@@H]12 (some centres undefined),x,n,n,106.2
COc1ccc2c(c1)[C@@]13CCCC[C@H]1[C@@H](C2)NCC3,x,x,x,n
N[C@H](CCCCCP(=O)(O)O)C(=O)O,x,x,x,n
COc1cc(/C=C(/C)[N+](=O)[O-])ccc1OCc1ccccc1Cl,n,n,n,105.5
SMILES,PvdQ acylase,CHOP UPR activ,UPR XBP1 act,CHOP inh
CCc1ccc(N2C(=O)NC(=O)/C(=C/c3cccn3CCOc3ccc(C(C)CC)cc3)C2=O)cc1 (centres undefined),n,n,n,86.1
CCCCn1c(O)c(C(C)=NC(C)c2ccccc2)c(=O)[nH]c1=O (centres undefined),n,n,n,n
CN(C)c1ccc(NC(=O)CN2C(=O)CN=C(c3ccccc3)c3cc(Cl)ccc32)cc1,n,n,n,n
ON1C2CCCCC2N(O)C1c1ccccc1 (centres undefined),n,n,n,88.6
CCCCn1c(O)c(C(CC)=Nc2ccc(OCC)cc2)c(=O)[nH]c1=O,n,n,n,90.5
CCOc1cc(CNCCc2c[nH]c3ccccc23)cc(Cl)c1OCC,n,n,n,80.0
NC(=O)COc1c(F)cc(SCCNS(=O)(=O)c2ccccc2)cc1F,x,x,x,n
CN(C)C=C1C(=O)N(C2CCCCC2)C(=O)N(C2CCCCC2)C1=O,n,n,n,77.0
C=CCN1CC[C@]23CCCCC2[C@H]1Cc1ccc(O)cc13 (some centres undefined),x,x,x,n
CCn1nc(/C=C/c2ccccc2)nc2c(=O)n(C)c(=O)nc1-2,n,n,n,104.8
O=C1NC(=O)N(Cc2ccco2)C(=O)/C1=C\c1cccn1CCOc1ccc(Cl)cc1,n,n,n,75.9
CC(=Nc1ccc2c(c1)CCC2)c1c(O)n(C2CCCCC2)c(=O)[nH]c1=O,n,n,n,87.1
C[C@@H]1O[C@H](C[N+](C)(C)C)C[C@H]1O,x,x,x,n
O=P(Nc1cccc(F)c1)(Oc1ccccc1F)Oc1ccccc1F,n,n,n,75.6
CC1OC1P(=O)(O)O (centres undefined),x,x,x,n
CCc1ccc(N2C(=O)NC(=O)/C(=C/c3cccn3CCOc3ccc(C)cc3)C2=O)cc1,n,n,n,90.0
CCC(C)N1C(=O)NC(=O)C2(Cc3c(ccc4ccccc34)N(C)C2)C1=O (centres undefined),n,n,n,75.8
COc1cc2c(cc1OC)C1C(=O)c3ccc4c(c3OC1CO2)CC(C(C)C)O4 (centres undefined),n,x,x,x
O=[N+]([O-])c1ccc(O[C@@H]2O[C@H](CO)[C@@H](O)[C@H](O)[C@H]2F)c([N+](=O)[O-])c1,x,x,x,n
FC(F)(F)c1ccc2c(c1)nnn2C1CCN(Cc2nnnn2Cc2ccccc2)CC1,n,n,n,88.2
CN(CC(=O)Nc1ccccc1-c1ccccc1)C1CCCCC1,n,n,n,82.9
CCCCn1c(O)c(C(CC)=NC(C)c2ccccc2)c(=O)[nH]c1=O (centres undefined),n,n,n,81.5
Cc1cccc(OCCn2cccc2/C=C2/C(=O)NC(=O)N(Cc3ccco3)C2=O)c1,x,n,n,n
CCC(=Nc1ccc2c(c1)CCC2)c1c(O)n(C2CCCCC2)c(=O)[nH]c1=O,n,n,n,76.1
C#CCN(C)[C@@H](C)Cc1ccccc1,x,x,x,n
SMILES,PvdQ acylase,CHOP UPR activ,UPR XBP1 act,CHOP inh
COc1ccc2c3c1O[C@H]1C(=O)CC[C@@]4(O)C(C2)N(CC2CC2)CCC314 (some centres undefined),x,x,x,n
NC(=O)c1cc([N+](=O)[O-])cc([N+](=O)[O-])c1,n,x,x,x
Cc1cccc(NP(=O)(Oc2ccccc2F)Oc2ccccc2F)c1,n,x,x,78.0
CCC(C)C1N=C(c2ccccc2)c2cc(Cl)ccc2N(CC(=O)NCc2ccco2)C1=O (centres undefined),n,n,n,88.2
Cc1cc(/C=C2\C(=O)NC(=O)N(c3ccc(Cl)cc3)C2=O)c(C)n1-c1cccc(C(=O)O)c1,n,n,n,x
O=C(/C=C/c1ccccc1)c1c(O)n(CCc2ccccc2)c(=O)[nH]c1=O,n,n,n,91.5
CC(C)(C)c1cc([N+](=O)[O-])cc(C(C)(C)C)c1O,x,n,n,73.1
COc1cc(C=C2C(=O)NC(=O)NC2=O)ccc1OCc1ccc([N+](=O)[O-])cc1,n,x,x,n
CCC(=NC1CC1)c1c(O)n(C2CCCCC2)c(=O)[nH]c1=O,n,n,n,n
C=CCn1c(O)c(C=NCCCOc2ccc(CC)cc2)c(=O)[nH]c1=S,n,n,n,77.2
